# Screens deposited in PubChem BioAssay by The Scripps Research Institute Molecular Screening Center.
# Rows were chosen to be rich in hits. Some 3% of all compounds tested hit in one or more screens of this group.
# 5HT1a ag – agonists of human 5-HT1a serotonin receptor; actives 0.56% (n = 65,000); AID 567; CHO 5-HT1a Ga15 NFAT-bla reporter, FRET ratio; 0% basal, 100% maximal reference agonist; activation, % at 10 µM; P08908;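 active = activation above the screen-wide mean activation plus 3 SD, cut at about 19% in these data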;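 note: 0% = DMSO wells and 100% = 5-CT at EC100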
# S1P1 ag-PAM – S1P1 (human) agonism or agonism potentiation; P21453; S1P1 CRE-bla cells, forskolin, beta-lactamase FRET, potentiator mode; S1P1 agonist co-added at EC20, 2 nM; 100% = saturating reference agonist, 0% = basal; activation, % at 9.5 µM; actives 0.57% (n = 56,000);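 active = activation above a cutoff set at the mean activation of all tested compounds plus 3 SD, cut at about 54% in these data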;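 note: forskolin at 4 µM as EC80 and the EC20 agonist is SEW2871; 100% = SEW2871 at its EC100 plus forskolin at EC80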
# Target sequence (P21453 whole entry, looked up): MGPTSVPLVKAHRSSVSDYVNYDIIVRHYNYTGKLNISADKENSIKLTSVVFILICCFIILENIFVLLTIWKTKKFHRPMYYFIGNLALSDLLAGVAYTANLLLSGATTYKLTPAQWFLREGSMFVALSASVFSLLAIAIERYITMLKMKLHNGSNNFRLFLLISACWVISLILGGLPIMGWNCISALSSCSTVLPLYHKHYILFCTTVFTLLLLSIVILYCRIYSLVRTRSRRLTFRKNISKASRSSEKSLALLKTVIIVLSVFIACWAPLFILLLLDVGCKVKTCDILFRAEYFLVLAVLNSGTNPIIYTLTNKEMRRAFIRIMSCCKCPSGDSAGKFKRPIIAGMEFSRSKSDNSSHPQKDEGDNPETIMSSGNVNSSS
# 5-HT1A blocker – antagonists of human 5-HT1a serotonin receptor. P08908. CHO 5-HT1a Ga15 NFAT-bla reporter, antagonist mode. inhibition, % at 10 µM. actives 0.68% (n = 62,000). AID 612;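 active = inhibition above the mean of all tested compounds plus 3 SD, cut at about 43% in these data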;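 note: receptor stimulated by 5-CT agonist at 100 nM near EC80; beta-lactamase reporter measured by ratiometric fluorescence of a cleavable substrate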
# HTR1E agonist – activates the human 5-HT1E serotonin receptor | P28566 | CHO 5-HT1E Ga15 NFAT-bla reporter, FRET; 0% DMSO wells, 100% control agonist wells | activation, % at 6 µM | actives 0.69% (n = 65,000);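 active = activation above a set limit, the screen-wide mean activation plus 3 SD, cut at about 8.5% in these data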;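 note: 100% = positive control agonist at 1 µM giving full maximal response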
# HTR1E antagonist – 5-HT1E (human) receptor antagonism; P28566; CHO 5-HT1E Ga15 NFAT-bla reporter, FRET, antagonist; inhibition, % at 6 µM; actives 0.99% (n = 65,000); AID 571;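 active = inhibition above a set limit, the mean inhibition across every tested compound plus 3 SD, cut at about 29% in these data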;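 note: signal is the 460 over 535 nm emission ratio of beta-lactamase substrate; 0% = agonist plus DMSO wells and 100% = wells without agonist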
# S1P3 ag – agonists of human S1P3 receptor; Q99500; S1P3 NFAT-BLA reporter cells, agonism, FRET ratio; relative to 1 µM S1P, basal subtracted; activation, % at 4.5 µM; actives 0.1% (n = 60,000); AID 373;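 active = activation above the screen-wide mean plus 3 SD, cut at about 4.5% in these data, passing the limit was not always enough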
#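 Material: Human S1P3 NFAT-BLA reporter CHO cells | Incubation: Overnight plating, 4 h compound 37 °C, 2 h substrate RT | Signal: FRET β-lactamase substrate fluorescence, excitation 405 nm, 460/535 nm emission ratio, background-subtracted | Compound: 4.5 µM final, single dose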
# * = called active by the depositor; nt = no result shown.
SMILES,5HT1a ag,S1P1 ag-PAM,5-HT1A blocker,HTR1E agonist,HTR1E antagonist,S1P3 ag
COc1ccc(C(=O)Oc2c(CN3CCOCC3)cc(Cl)c3cccnc23)cc1,0.5,4.1,8.3,2.0,-2.3,-0.8
Cn1c(SCC(=O)N2CCCCC2)nc2cccnc21,-4.5,-2.6,9.0,-0.2,-4.2,0.0
CCN(CC)c1ccc2cc(C(=O)Nc3ccccn3)c(=O)oc2c1,57.3*,-1.0,nt,5.8,-31.8,-0.8
CCOC(=O)c1c(C)nc(-c2ccccc2)nc1NC(=O)CC,-0.5,10.4,17.1,68.3*,-6.8,-0.4
COC(=O)Cc1c(C)c2c(O)cc(C)cc2oc1=O,133.6*,-0.4,-4.3,-1.1,-8.7,-0.6
CCOC(=O)N1CCC(NC(=O)c2cc3c(-c4ccc(OC)c(OC)c4)nn(C)c3s2)CC1,0.2,2.4,14.6,-0.4,29.2*,-1.6
C=C(C)CSc1nnc(-c2ccccc2)n1N,0.9,nt,0.4,41.5*,-4.2,-1.6
CCOCCCNC(=O)Cn1cc2c(n1)CCCC2,36.3*,-24.3,15.2,-0.6,-7.2,0.0
COc1ccc(C(=O)CSc2nnc(CNc3nc(-c4ccccc4)cs3)n2C)cc1,-0.4,-21.0,-5.4,0.6,-9.1,-0.5
CCOC(=O)CC1=C(C(=O)OCC)C(c2ccc(C)o2)C(C#N)=C(N)O1 (configuration not stated),-0.3,17.6,52.6*,-0.8,35.0*,-1.3
CCOC(=O)N1CCC(Nc2c(N3CCN(c4cc(Cl)ccc4C)CC3)c(=O)c2=O)CC1,64.5*,-2.1,-4.9,0.8,8.0,-0.9
c1ccc(-c2nnc(-c3ccccn3)nn2)nc1,-1.2,nt,5.6,-0.3,-5.2,nt
CSCCOC(=O)c1[nH]c2c(c1C)C(=O)CC(c1ccco1)C2 (configuration not stated),0.1,21.3,27.1,0.6,56.6*,0.1
Cc1cc(=O)oc2cc(OCC(=O)N3CCCC(C)C3)ccc12 (configuration not stated),-1.2,14.3,-2.3,0.4,-6.5,-1.7
CCOc1ccccc1N1CCN(CC(O)COc2ccc3c(C)cc(=O)oc3c2)CC1 (configuration not stated),5.3,nt,89.1*,-0.1,5.6,nt
CCCC(=O)Nc1ccc(-c2nc3cc(C)c(C)cc3o2)c(O)c1,-0.7,38.4,-9.4,0.3,-7.4,-1.0
CCOc1ccc(C(C)=O)cc1N1C(=O)C2C3C=CC(O3)C2C1=O (configuration not stated),-2.3,76.3,60.5*,0.4,39.3*,1.2
CC(C)CCN(C)C1CCN(C(=O)Nc2c(F)cccc2F)CC1,0.7,-4.7,-12.8,0.8,-6.2,-1.4
CS(=O)(=O)N1CCC(C(=O)Nc2ccccc2Sc2ccccc2)CC1,0.1,8.7,12.5,-0.3,1.6,-0.5
Cc1ccc2c(CSc3nc4ccccc4c(=O)n3CCCO)cc(=O)oc2c1,-0.6,-19.9,15.6,-0.4,32.5*,-0.4
COC(=O)C1CCN(S(=O)(=O)Cc2ccccc2)CC1,0.0,12.9,7.6,0.6,-5.8,-0.7
O=C(CS(=O)(=O)Cc1ccccc1)N1CCN(c2cccc(C(F)(F)F)c2)CC1,-1.5,-5.2,-4.0,5.2,-10.8,-0.7
O=S(=O)(Nc1ccc(N2CCOCC2)cc1)c1cccs1,-1.8,12.4,-10.3,10.4*,5.8,-1.4
Cc1c(C(=O)OC2CCCC2)[nH]c2c1C(=O)CC(c1ccco1)C2 (configuration not stated),0.2,33.6,61.8*,-0.9,84.8*,-1.1
COCCn1nnnc1C(C(C)C)N(Cc1cccnc1)Cc1ccccc1Cl (configuration not stated),-1.1,12.1,14.3,-0.9,-1.9,-0.7
